Results published in ChEMBL document CHEMBL1141574, “A comparison of chloroambucil- and xylene-containing polyamines leads to improved ligands for accessing the polyamine transport system” (J Med Chem, 2008).

Key:
[1] = system: CHO-MG; test: Cytotoxicity against PAT deficient CHO-MG cells after 48 hrs; format: cell-based; details: Cricetulus griseus
Outline: (§1)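 CHO and CHO-MG grown in RPMI with 10% FCS, glutamine, penicillin/streptomycin and 2 mM aminoguanidine; CHO-MG medium also has L-proline (2 µg/mL); 37 °C, 5% CO2. Cells plated at 1 × 10⁴ cells/mL and drug added after overnight incubation. After 48 h exposure, growth read as MTT formazan absorbance at 540 nm. IC50 is the concentration giving 50% reduction in relative growth; ratio is CHO-MG IC50 over CHO IC50.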

[2] = system: polyamine transporter (PAT); test: Ratio of IC50 for PAT deficient CHO-MG cells to IC50 for PAT active CHO cells; format: cell-based, Cricetulus griseus; details: chinese hamster, PAT-deficient CHO-MG cells and PAT-active CHO cells; read-out: Ratio IC50; outline: as §1
[3] = system: CHO; test: Cytotoxicity against PAT active CHO cells after 48 hrs; format: cell-based; details: Cricetulus griseus; outline: as §1
[4] = system: L1210; test: Cytotoxicity against mouse L1210 cells after 24 hrs in presence of spermidine; format: functional, cell-based; details: L1210, 24 h
[5] = Inhibition of [3H]spermidine uptake at PAT in mouse L1210 cells; format: cell-based
[6] = system: L1210; test: Cytotoxicity against mouse L1210 cells after 48 hrs; format: functional, cell-based; details: L1210, 48 h
Outline: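 L1210 cells in early to mid log phase, viability checked by trypan blue, grown in RPMI with 10% FCS, glutamine, antibiotics and 2 mM aminoguanidine at 37 °C, 5% CO2. Seeded at 6 × 10⁴ cells/mL with drug added at seeding. After 48 h exposure, growth read as MTT formazan at 540 nm. IC50 is the concentration reducing relative growth by 50%.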

[7] = system: FL5.12; test: Induction of apoptosis in 0.1 ng/ml IL3-induced mouse FL5.12A cells at 10 uM; format: functional
Outline: (§2)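 FL5.12A pro-B cells in RPMI1640 with 10% heat-inactivated FCS, antibiotics and IL-3 (2, 0.1 or 0 ng/mL) at 37 °C, 5% CO2. Preincubated 24 h at 5 × 10⁶ cells/well, then given 10 µM compound with aminoguanidine for 24 h. Result is % annexin-positive cells; run in triplicate.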

[8] = system: FL5.12; test: Induction of apoptosis in 2 ng/ml IL3-induced mouse FL5.12A cells at 10 uM; format: functional; outline: as §2
[9] = system: FL5.12; test: Induction of apoptosis in mouse FL5.12A cells at 10 uM; format: functional; outline: as §2
[10] = system: L1210; test: Cytotoxicity against mouse L1210 cells after 24 hrs in presence of 100 uM spermidine; format: functional, cell-based; details: L1210, 24 h
[11] = system: L1210; test: Cytotoxicity against mouse L1210 cells in presence of ODC inhibitor difluoromethylornithine; format: functional, cell-based
[12] = system: FL5.12; test: Induction of apoptosis in mouse FL5.12A cells at 10 uM in presence of spermidine; format: functional
Outline: (§3)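 FL5.12A cells held 24 h at 2, 0.1 or 0 ng/mL IL-3 (5 × 10⁶ cells/well), then treated with compound overnight with or without spermidine (100 µM). Apoptosis read as % annexin-V-FITC-positive cells by flow cytometry; run in duplicate.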

[13] = system: FL5.12; test: Induction of apoptosis in 2 ng/ml IL3-induced mouse FL5.12A cells at 10 uM in presence of spermidine; format: functional; outline: as §3
[14] = system: FL5.12; test: Induction of apoptosis in 0.1 ng/ml IL3-induced mouse FL5.12A cells at 10 uM in presence of spermidine; format: functional; outline: as §3
[15] = Induction of apoptosis in 0.1 ng/ml IL3-induced mouse FL5.12A cells treated after DMSO shock at 10 uM in presence of spermidine; format: functional
Outline: (§4)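 FL5.12A pro-B cells in RPMI1640 with 10% heat-inactivated FCS and 1 mM aminoguanidine, 37 °C, 5% CO2. Preincubated 24 h at the stated IL-3 level (5 × 10⁶ cells/well), then dosed overnight with spermidine 100 µM. Washed, shocked 2 min in 10% DMSO, washed twice in Hank's, and held 2 h at 37 °C.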

[16] = system: FL5.12; test: Induction of apoptosis in mouse FL5.12A cells at 10 uM after DMSO shock; format: functional
Outline: (§5)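 FL5.12A cells held 24 h at 2, 0.1 or 0 ng/mL IL-3 (5 × 10⁶ cells/well), treated overnight with or without spermidine (100 µM), then washed and exposed to 10% DMSO for 2 min. Washed twice in Hank's medium and incubated 2 h at 37 °C. Apoptosis read as % annexin-V-FITC-positive cells; run in duplicate.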

[17] = Induction of apoptosis in 2 ng/ml IL3-induced mouse FL5.12A cells at 10 uM after DMSO shock; format: functional
Outline: (§6)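 FL5.12A pro-B cells in RPMI1640 with 10% heat-inactivated FCS and 1 mM aminoguanidine, 37 °C, 5% CO2. Preincubated 24 h with IL-3 at the stated level (5 × 10⁶ cells/well), then dosed overnight without spermidine. Washed, shocked 2 min in 10% DMSO, washed twice with Hank's, and held 2 h at 37 °C.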

[18] = Induction of apoptosis in 0.1 ng/ml IL3-induced mouse FL5.12A cells at 10 uM after DMSO shock; format: functional; outline: as §6
[19] = system: FL5.12; test: Induction of apoptosis in mouse FL5.12A cells treated after DMSO shock at 10 uM in presence of spermidine; format: functional; outline: as §5
[20] = Induction of apoptosis in 2 ng/ml IL3-induced mouse FL5.12A cells treated after DMSO shock at 10 uM in presence of spermidine; format: functional; outline: as §4
[21] = Chemical stability in phosphate buffer assessed as degraded compound after 48 hrs; format: physicochemical; details: read-out: Activity
Outline: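 NMR in phosphate buffer, pD 7.4, in D2O; sample held 48 h at 37 °C, then the fraction of conjugate degraded was read.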

Row | SMILES | IC50 [1] | selectivity ratio [2] | IC50 [3] | IC50 [4] | Ki [5] | IC50 [6] | Activity [7] | Activity [8] | Activity [9] | IC50 [11] | further results
1 | NCCCNCCCCNCc1ccc(N(CCCl)CCCl)cc1 | > 100 µM | 1 | > 100 µM | 8.13 µM | 12.4 µM | 8.14 µM |  |  |  |  | 
2 | N=C(N)NN [PIMAGEDINE] |  |  |  |  |  |  | 3.72% | 5.17% | 79.69% |  | 
3 | Cl.Cl.NCCCCNCc1c2ccccc2cc2ccccc12 |  | 1 | 7.7 µM |  | 32.2 µM |  | >95% | >95% | >95% | 9.78 µM | IC50 [10]: 6.96 µM; Activity [12]: 35.32%; Activity [13]: 47.28%; Activity [14]: 35.59%
4 | NCCCCNCCCCNCc1ccc(CNCCCCNCCCCN)cc1 | 50.2 µM | 677 | 0.074 µM | 6.89 µM | 0.52 µM | 0.16 µM |  |  |  | 0.36 µM | 
5 | NCCCCNCCCCNCc1ccc(CNCCCCNCCCCN)c2ccccc12 | > 100 µM | > 833 | 0.12 µM | 6.42 µM | 0.17 µM | 0.25 µM |  |  |  |  | 
6 | Cl.NCCCCNCCCCNCc1c2ccccc2c(CNCCCCNCCCCN)c2ccccc12 | > 100 µM | > 2220 | 0.045 µM | 5.52 µM | 0.39 µM | 0.78 µM | 6.07% | 5.56% | 8.64% | 0.22 µM | Activity [15]: 10.2%; Activity [16]: 67.53%; Activity [17]: 44.7%; Activity [18]: 56.7%; Activity [19]: 16.69%; Activity [20]: 12.9%
7 | NCCCCNCCCCNCc1ccccc1 | > 1000 µM |  |  |  | 4.5 µM | 36.3 µM |  |  |  |  | 
8 | Cl.NCCCCNCCCCNCc1c2ccccc2cc2ccccc12 |  | 148 |  | 0.83 µM | 1.8 µM |  | 80.41% | 67.71% | >95% | 0.09 µM | Activity [12]: 46.2%; Activity [13]: 37.3%; Activity [14]: 33.87%
9 | NCCCCNCCCCNCc1cccc2ccccc12 |  | > 164 | 0.6 µM |  | 3.8 µM |  |  |  |  | 0.43 µM | 
10 | NCCCCNCCCN [SPERMIDINE] |  |  |  |  |  |  | 6.07% | 5.52% | 58.16% |  | 
11 | NCCCCNCCCCNCc1ccc(N(CCCl)CCCl)cc1 | > 100 µM | 1 | > 100 µM | 31.1 µM | 5.97 µM | 35.4 µM |  |  |  |  | degraded at 48 h [21]: 89%
12 | O=C(O)CCCc1ccc(N(CCCl)CCCl)cc1 [CHLORAMBUCIL] | 111 µM | 1.32 | 84.5 µM |  | > 150 µM | 14.1 µM |  |  |  |  | 
13 | NCCCCNCCCNCc1ccc(N(CCCl)CCCl)cc1 | > 100 µM | 1 | > 100 µM | 7.83 µM | 2.66 µM | 6.53 µM |  |  |  |  | 
